Assay results from ChEMBL document CHEMBL1121948, “Alkylation of the prosthetic heme in cytochrome P-450 during oxidative metabolism of the sedative-hypnotic ethchlorvynol” (1982).

Experiments:
Format in all cases: functional
[1] = species on record: Rattus norvegicus; assay: Percentage cytochrome P-450 loss from phenobarbital pretreated rats was measured in the presence of the oxygen after 20 min
[2] = species on record: Rattus norvegicus; assay: Percentage cytochrome P-450 loss from phenobarbital pretreated rats was measured in the presence of the Ethchlorvynol after 20 min; Not detectable
[3] = species on record: Rattus norvegicus; assay: Percentage cytochrome P-450 loss from phenobarbital pretreated rats was measured in the presence of the NADPH after 10 min; Not detectable
[4] = species on record: Rattus norvegicus; assay: Percentage cytochrome P-450 loss from phenobarbital pretreated rats was measured in the presence of the Ethchlorvynol after 30 min; Not detectable
[5] = species on record: Rattus norvegicus; assay: Percentage cytochrome P-450 loss from phenobarbital pretreated rats was measured in the presence of oxygen and NADPH after 10 min
Outline: (§1)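 Liver microsomes from phenobarbital-pretreated male Sprague-Dawley rats (1 mg/mL protein) were incubated at 37 °C with 1 mM ethchlorvynol, 1 mM NADPH, 1.5 mM EDTA and 150 mM KCl in […], pH 7.4, under air. The reaction was started with NADPH. Cytochrome P-450 loss was measured spectroscopically. Values are the mean ± SD of three determinations.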

[6] = species on record: Rattus norvegicus; assay: Percentage cytochrome P-450 loss from phenobarbital pretreated rats was measured in the presence of oxygen and NADPH after 30 min; outline: as §1
[7] = species on record: Rattus norvegicus; assay: Percentage cytochrome P-450 loss from phenobarbital pretreated rats was measured in the presence of the Ethchlorvynol after 10 min; Not detectable
[8] = species on record: Rattus norvegicus; assay: Percentage cytochrome P-450 loss from phenobarbital pretreated rats was measured in the presence of the NADPH after 30 min; Not detectable
[9] = species on record: Rattus norvegicus; assay: Percentage cytochrome P-450 loss from phenobarbital pretreated rats was measured in the presence of the NADPH after 20 min; Not detectable
[10] = species on record: Rattus norvegicus; assay: Cytochrome P-450 loss from phenobarbital pretreated rats was measured in the presence of oxygen and NADPH after 20 min
Outline: (§2)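 This was a separate 20-min experiment using the standard microsomal mix at 37 °C: phenobarbital-induced rat microsomes at 1 mg/mL, 1 mM ethchlorvynol, 1 mM NADPH, EDTA and KCl in phosphate buffer pH 7.4. P-450 loss was measured spectroscopically and heme loss by the pyridine hemochromogen assay, both expressed in nmol. Values are the mean ± SD of three determinations.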

[11] = species on record: Rattus norvegicus; assay: Heme loss from phenobarbital pretreated rats was measured in the presence of oxygen and NADPH after 20 min; outline: as §2
[12] = species on record: Rattus norvegicus; assay: Percentage cytochrome P-450 loss from phenobarbital pretreated rats was measured in the presence of oxygen and NADPH after 20 min; outline: as §1

For `C#CC(O)(/C=C/Cl)CC` (configuration not stated) [ETHCHLORVYNOL], the Cytochrome loss [1] was 4%, the Cytochrome loss [2] was “Not detectable” and the Cytochrome loss [3] was “Not detectable”. For the same compound, the Cytochrome loss [4] was “Not detectable”, the Cytochrome loss [5] was 30% and the Cytochrome loss [6] was 38%. The Cytochrome loss [7] was “Not detectable”, the Cytochrome loss [8] was “Not detectable” and the Cytochrome loss [9] was “Not detectable”. It also gave a P-450 loss [10] of 0.52 nM, a Heme loss [11] of 0.32 nM and a Cytochrome loss [12] of 35%.
